Results on 3 compounds are retold here after paper PMC8349541 (OncoTargets and therapy, 2021).

For assay [1], the system named is SVG p12 normal brain cell line. Description: MTS cell viability assay, SVG p12. The class given is cell-based, human. For orientation: Formazan colour is commonly taken as a measure of viable cells.
In assay [2] the test system is NHA (normal human astrocyte). Description: MTS cell viability assay, NHA. The class given is cell-based.
Assay [3] deals with LN229 glioma cells. Description: MTS cell viability assay, LN229. It counts as cell-based, human. In outline: (§1)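 Cells in DMEM with 10% FBS and penicillin/streptomycin at 37°C under 5% CO2, seeded in 96-well plates (LN229 3000, GBM8401 2000 cells per well). Exposed to test compound for 24 h, then incubated 2 h with MTS reagent added to the medium. Absorbance read at 490 nm, and IC50 determined from the viability data.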

Assay [4] relates to GBM8401 glioma cells. In words: MTS cell viability assay, GBM8401. It counts as cell-based, human. The method, boiled down:
as §1

For assay [5], the system named is LN229 glioma cells. Description: BrdU proliferation assay, LN229. The class given is cell-based, human. The settings on record: for effect on cell proliferation: LN229, 48 h, single dose.
Assay [6] concerns GBM8401 glioma cells. In words: BrdU proliferation assay, GBM8401. The class given is cell-based, human. The settings on record: GBM8401, 48 h; for effect on cell proliferation: single dose.
For assay [7], the system named is LN229 glioma cells. Description: Wound healing migration assay, LN229. The class given is cell-based, human. The following applies: LN229, 16 h wound healing, dosage under IC50. In outline: (§2)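 Cells plated at 1×10^5 per well in 12-well plates at 37°C, 5% CO2. At 90% confluence the medium was removed and the monolayer scratched with a 200 μL pipette tip, then washed three times. Wound imaged at 0 and 16 h, and migration calculated from the change in wound area, with 0 h DMSO-control area set to 100%.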

In assay [8] the test system is GBM8401 glioma cells. In words: Wound healing migration assay, GBM8401. It counts as cell-based, human. The following applies: GBM8401, 16 h wound healing, dosage under IC50. In outline: as §2
Assay [9] concerns LN229 glioma cells. In words: Colony formation assay, LN229. The class given is cell-based, human. The following applies: LN229, cultured 2 weeks. The method, boiled down:
(§3)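 Cells seeded at 3000 per well in 6-well plates and grown 2 weeks, with test compound added on day 3. Colonies fixed in methanol and stained with 0.5% crystal violet. Image analysis counted colonies larger than 0.1 mm in diameter. Mean ± s.d., n = 3.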

The test system of assay [10] is GBM8401 glioma cells. Description: Colony formation assay, GBM8401. The class given is cell-based, human. The following applies: GBM8401, cultured 2 weeks. The method, boiled down: as §3
For assay [11], the system named is LN229 glioma cells. Description: Cell cycle analysis. The class given is cell-based, human. The settings on record: LN229, 48 h, low-dose. The method, boiled down: (§4)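 Treated 48 h, then fixed in 70% ethanol at 4°C and held overnight at −20°C. Washed twice in cold PBS containing 1% FBS, then stained with PI solution containing Tween 20 and RNase A for 30 min at 37°C in the dark. DNA content read by flow cytometry. Mean ± s.d., n = 3, against control by t test or one-way ANOVA.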

Assay [12] concerns GBM8401 glioma cells. Description: Cell cycle analysis. The class given is cell-based, human. The following applies: GBM8401, 48 h, low-dose. The method, boiled down:
as §4

Setting [13] is: SVG p12, MTS assay, 24 h treatment.
Where [14] appears, read: Homo sapiens, Glioma cell, 24 h.

Usually IC50 stands for the concentration at which inhibition is half-maximal. Low values mean greater potency in that assay, high ones weaker potency in that assay. In the case of Demethoxycurcumin, the IC50 in assay [1] (setting [13]) stood at 30 µM; in assay [2] (NHA, MTS assay, 24 h treatment), 11.3 µM; with LN229 glioma cells [3] (LN229, MTS assay, 24 h treatment), 24.5 µM; with GBM8401 glioma cells [4] (GBM8401, MTS assay, 24 h treatment), 17.7 µM. Moreover, the “effect on cell proliferation” value is on record as “promoted cell proliferation” in the assay with LN229 glioma cells [5] and “reduce” in the assay with GBM8401 glioma cells [6]. Also, the effect on migration result in the assay with LN229 glioma cells [7] and in the assay on GBM8401 glioma cells [8] was “had no effect on the migration” each time. Moreover, the “effect on colony formation” value in the assay on LN229 glioma cells [9] is listed as “suppressed colony formation in LN229 cells only in high-dose manner”; in the assay with GBM8401 glioma cells [10], “not in GBM8401 cells”.

With `COc1cc(/C=C/C(=O)CC(=O)/C=C/c2ccc(O)c(OC)c2)ccc1O` [Curcumin], the IC50 stood at 4.19 µM in assay [1] (Homo sapiens, SVGp12, 24 h); 22.2 µM in assay [2] (Homo sapiens, Astrocyte, 24 h); 5.85 µM with LN229 glioma cells [3] (Homo sapiens, LN-229, 24 h); 6.31 µM in the assay on GBM8401 glioma cells [4] (setting [14]). For the same compound, the “effect on cell proliferation” value in the assay on LN229 glioma cells [5] and in the assay with GBM8401 glioma cells [6] was “suppressed cell proliferation” throughout. Besides, the effect on migration entry in the assay on LN229 glioma cells [7] and with GBM8401 glioma cells [8] was “dose-dependently inhibited the migration” in each case. Also, the “effect on colony formation” value with LN229 glioma cells [9] and in the assay on GBM8401 glioma cells [10] was “inhibited colony formation” throughout.

`O=C(/C=C/c1ccc(O)cc1)CC(=O)/C=C/c1ccc(O)cc1` [Bisdemethoxycurcumin]: the IC50 in assay [1] (Homo sapiens, SVGp12, 24 h, SVG p12, MTS assay, 24 h treatment) was determined as 30 µM; in assay [1] (setting [13]) it was 29.2 µM; in [2] (NHA, MTS assay, 24 h treatment) it was 31.9 µM; in the assay on LN229 glioma cells [3] (Homo sapiens, LN-229, 24 h), 26.8 µM; in the assay with GBM8401 glioma cells [4] (setting [14]) it was 32.4 µM. The “effect on cell viability” value with LN229 glioma cells [3] (LN229, low-dose) is given as “slightly increased cell viability”; in the assay with GBM8401 glioma cells [4] (GBM8401, low-dose), “slightly increased cell viability”. The “effect on S phase” value in the assay on LN229 glioma cells [11] and in the assay with GBM8401 glioma cells [12] was “increased S phase not significantly” throughout. Moreover, the “dose effect on cell proliferation (BrdU M1)” value in the assay on LN229 glioma cells [5] (LN229 (printed LN299), 48 h) is listed as “dose-dependently increased M1”; with GBM8401 glioma cells [6] it was “dose-dependently increased M1”. Further, the “effect on cell proliferation” value with LN229 glioma cells [5] and with GBM8401 glioma cells [6] was “significantly increased the cell proliferation” each time. Moreover, the effect on migration result in the assay with LN229 glioma cells [7] and in the assay with GBM8401 glioma cells [8] was “had no effect on the migration” in each case. Moreover, the “effect on colony formation” value with LN229 glioma cells [9] and in the assay on GBM8401 glioma cells [10] was “dose dependently increased colony formation” throughout.
